Reference: ChEMBL document CHEMBL1153756, “Synthesis and pharmacological evaluation of N-phenyl-acetamide sulfonamides designed as novel non-hepatotoxic analgesic candidates” (Eur J Med Chem, 2009)
The source made the active and inactive calls. The calls are words filed in the database; no cut-off is given here.

Columns and labels:
Mus musculus [1] = experiment: Analgesic activity in Swiss mouse at 100 umol/kg, po after 30 mins by hot plate test; type: functional
Summary of the method: (§1)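 Swiss mice (20–30 g) given 100 µmol/kg orally and placed on a hot plate at 55 ± 1 °C. Latency to fore- or hind-paw licking or jumping recorded 30, 60, 90 and 120 min after dosing. Baseline is the mean reaction time at 30 and 60 min before dosing. n = 6–8. ANOVA with Dunnett test vs control.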

Mus musculus [2] = experiment: Analgesic activity in Swiss mouse at 100 umol/kg, po after 60 mins by hot plate test; type: functional; summary of the method: as §1
Mus musculus [3] = experiment: Analgesic activity in Swiss mouse at 100 umol/kg, po after 90 mins by hot plate test; type: functional; summary of the method: as §1
Mus musculus [4] = experiment: Analgesic activity in Swiss mouse at 100 umol/kg, po after 120 mins by hot plate test; type: functional; summary of the method: as §1
Mus musculus [5] = experiment: Antihyperalgesic activity in Swiss mouse assessed as inhibition of formalin-induced nociception at 100 umol/kg, po administered 40 mins before formalin challenge measured after 0 to 5 mins; type: functional, organism-based
Mus musculus [6] = experiment: Antihyperalgesic activity in Swiss mouse assessed as inhibition of formalin-induced nociception at 100 umol/kg, po administered 40 mins before formalin challenge measured after 15 to 30 mins; type: functional, organism-based
Summary of the method: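 Swiss mice given 100 µmol/kg p.o. (vehicle arabic gum) 40 min before 20 µL of 2% formalin in 0.9% saline s.c. into the right hind paw. Licking/biting time recorded 0–5 min (neurogenic phase) and 15–30 min (inflammatory phase). n = 6. Mean ± S.E.M. ANOVA with Dunnett test vs control.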

Mus musculus [7] = experiment: Hypothermic activity in Swiss mouse assessed as decrease in rectal body temperature at 100 umol/kg, po after 1 hr at room temperature; type: organism-based; conditions: in vivo
Summary of the method: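 Swiss mice with normal rectal temperature (37.0–38.0 °C) were acclimatized 1 h at 25 °C room temperature, and baseline rectal temperature was taken. Animals were then dosed orally at 100 µmol/kg, and rectal temperature was re-measured 1 h later; change from baseline reported, n = 8, mean ± S.E.M., Dunnett versus control.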

Mus musculus [8] = experiment: Analgesic activity in Swiss mouse assessed as inhibition of acetic acid-induced abdominal writhings at 100 umol/kg, po administered 60 mins before acetic acid challenge relative to control; set-up: scale not given: the % may be the effect or the level left
Mus musculus [9] = experiment: Analgesic activity in po dosed Swiss mouse assessed as inhibition of acetic acid-induced abdominal writhings administered 60 mins before acetic acid challenge measured for 25 mins; type: functional; conditions: Abdomen
Summary of the method: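 Swiss mice (20–30 g). Oral dosing before i.p. 0.6% (v/v) acetic acid, 0.1 mL/10 g. Writhes (abdominal contraction, pelvic rotation, hind-limb extension) counted for 20 min starting 5 min after injection. Result expressed as % inhibition vs vehicle controls. Screening at 100 µmol/kg p.o.; dose-response at 100, 30, 10 and 3 µmol/kg with ID50 by linear regression. n = 8.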

Mus musculus [10] = experiment: Hepatotoxicity in Swiss mouse assessed as increase in serum gamma-glutamyl transferase at 100 umol/kg, po for five days after 24 hrs of last dose; type: toxicity, organism-based; conditions: in vivo
Summary of the method: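 Swiss mice received 100 µmol/kg p.o. daily for five days (n = 6; vehicle n = 5). 24 h after the last dose, blood was drawn under ethyl ether anaesthesia, and serum was separated at 3000 × g for 15 min and kept at 4 °C. gGT was assayed by a kinetic kit method, in U/L. ANOVA with Dunnett test.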

Mus musculus [11] = experiment: Hepatotoxicity in Swiss mouse assessed as changes in morphology of liver parenchyma at 100 umol/kg, po for five days after 24 hrs of last dose; type: toxicity, organism-based; conditions: in vivo
Summary of the method: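 Swiss mice given 100 µmol/kg p.o. daily for 5 days; controls received vehicle. After blood collection 24 h post last dose, animals were killed with CO₂; ten liver samples per animal (two each from left, right, left middle, right middle and caudate lobes) fixed in 10% neutral buffered formalin, H&E stained, examined at 100× and 400× for necrosis or degeneration.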

Mus musculus [12] = experiment: Analgesic activity in Swiss mouse at 15 umol/kg, ip after 30 mins by hot plate test; type: functional
Summary of the method: (§2)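 Hot-plate reference arm in Swiss mice: morphine 15 µmol/kg i.p. Animals placed on a plate at 55 ± 1 °C. Paw-licking or jumping latency read 30, 60, 90 and 120 min after treatment. Baseline is the mean of readings at 30 and 60 min before treatment. n = 8.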

Mus musculus [13] = experiment: Analgesic activity in Swiss mouse at 15 umol/kg, ip after 60 mins by hot plate test; type: functional; summary of the method: as §2
Mus musculus [14] = experiment: Analgesic activity in Swiss mouse at 15 umol/kg, ip after 90 mins by hot plate test; type: functional; summary of the method: as §2
Mus musculus [15] = experiment: Analgesic activity in Swiss mouse at 15 umol/kg, ip after 120 mins by hot plate test; type: functional; summary of the method: as §2

Compound: CCNS(=O)(=O)c1ccc(NC(C)=O)cc1
- Activity (Mus musculus [1]): 23%
- Activity (Mus musculus [2]): 6%
- Activity (Mus musculus [3]): 32.8%
- Activity (Mus musculus [4]): 24.2%
- Activity (Mus musculus [5]): inactive
- Activity (Mus musculus [6]): inactive
- Activity (Mus musculus [7]): 0.2 °C
- Activity (Mus musculus [8]): 48.6%

Compound: CC(=O)Nc1ccc(S(=O)(=O)N2CCNCC2)cc1
- Activity (Mus musculus [1]): 23.5%
- Activity (Mus musculus [2]): 7.2%
- Activity (Mus musculus [3]): 37.1%
- Activity (Mus musculus [4]): 0%
- Activity (Mus musculus [6]): inactive
- Activity (Mus musculus [7]): 0.2 °C
- Activity (Mus musculus [8]): 61.1%

Compound: CCN(CC)S(=O)(=O)c1ccc(NC(C)=O)cc1
- Activity (Mus musculus [1]): 2.4%
- Activity (Mus musculus [2]): 0%
- Activity (Mus musculus [3]): 0%
- Activity (Mus musculus [4]): 0%
- Activity (Mus musculus [6]): Active
- Activity (Mus musculus [7]): -1.8 °C
- Activity (Mus musculus [8]): 45.8%

Compound: CC(=O)Nc1ccc(S(=O)(=O)N2CCN(C)CC2)cc1
- Activity (Mus musculus [9]): Dose-dependent effect
- Activity (Mus musculus [1]): 57.5%
- Activity (Mus musculus [2]): 47.9%
- Activity (Mus musculus [3]): 19.6%
- Activity (Mus musculus [4]): 21.3%
- Activity (Mus musculus [5]): inactive
- Activity (Mus musculus [6]): inactive
- Activity (Mus musculus [7]): -1.8 °C
- Activity (Mus musculus [10]): Non-toxic
- Activity (Mus musculus [11]): Non-toxic
- Activity (Mus musculus [8]): 75%

Compound: CC(=O)Nc1ccc(S(=O)(=O)N2CCOCC2)cc1
- Activity (Mus musculus [1]): 22%
- Activity (Mus musculus [2]): 23.3%
- Activity (Mus musculus [3]): 20.7%
- Activity (Mus musculus [4]): 8%
- Activity (Mus musculus [6]): inactive
- Activity (Mus musculus [7]): -1.4 °C
- Activity (Mus musculus [8]): 43.2%

Compound: CN1CC[C@]23c4c5ccc(O)c4O[C@H]2[C@@H](O)C=C[C@H]3[C@H]1C5 [MORPHINE]
- Activity (Mus musculus [12]): 78.9%
- Activity (Mus musculus [13]): 74.7%
- Activity (Mus musculus [14]): 57.8%
- Activity (Mus musculus [15]): 32.1%

Compound: CC(=O)Nc1ccc(S(=O)(=O)N2CCSCC2)cc1
- Activity (Mus musculus [1]): 25%
- Activity (Mus musculus [2]): 28.6%
- Activity (Mus musculus [3]): 48.3%
- Activity (Mus musculus [4]): 65.1%
- Activity (Mus musculus [5]): inactive
- Activity (Mus musculus [6]): inactive
- Activity (Mus musculus [7]): -0.7 °C
- Activity (Mus musculus [8]): 44%

Compound: CC(=O)Nc1ccc(S(=O)(=O)N2CCCCC2)cc1
- Activity (Mus musculus [1]): 26.5%
- Activity (Mus musculus [2]): 14.3%
- Activity (Mus musculus [3]): 18.2%
- Activity (Mus musculus [4]): 30.7%
- Activity (Mus musculus [6]): Active
- Activity (Mus musculus [7]): -0.8 °C
- Activity (Mus musculus [8]): 29.6%

Compound: CC(=O)Nc1ccc(O)cc1 [ACETAMINOPHEN]
- Activity (Mus musculus [1]): 51.8%
- Activity (Mus musculus [2]): 60.6%
- Activity (Mus musculus [3]): 54.6%
- Activity (Mus musculus [4]): 54.6%
- Activity (Mus musculus [6]): inactive
- Activity (Mus musculus [7]): -1.1 °C
- Activity (Mus musculus [11]): Toxic
- Activity (Mus musculus [8]): 34%
